# Bioassay records: PubChem BioAssay, several laboratories
# NR2E3 ag-1 – NR2E3 agonists in two-hybrid cells, primary screen, cell-based, luminescence, CHO-S, Gal4-NCOR/VP16-NR2E3; AID 602229, 2012; Photoreceptor-specific nuclear receptor (Homo sapiens), Q9Y5X4; actives 0.35% (n = 360,000); inhibition of corepressor binding, % at 3.98 µM; luciferase;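 active = inhibition above the mean of all tested compounds plus 3 SD, cut at about 70% in these data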;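 also: 0% = DMSO with NR2E3 transfected cells and 100% = cells lacking NR2E3 construct; higher means lower luciferase signal from less NR2E3 corepressor binding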
# NR2E3 ag-2 – inhibitors of NR2E3-RetCOR corepressor binding, primary screen, NR2E3 agonist project, biochemical, TR-FRET, GST-NR2E3, biotin-RetCOR. Photoreceptor-specific nuclear receptor (Homo sapiens), Q9Y5X4. 1536-well. inhibition of corepressor binding, % at 4.78 µM. actives 0.12% (n = 320,000). AID 2300, 2010;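 active = percent inhibition above the cutoff of mean plus 3 SD of all tested compounds, set per screening campaign, cut at about 20% in these data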;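 also: 0% = DMSO wells and 100% = biotin wells as full block of FRET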
#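 Material – GST-tagged NR2E3 plus biotinylated RetCOR corepressor · Quantity – NR2E3 fusion 1.35 nM · Times – 5 h incubation at 4 °C · Medium – pH 7.5 Tris-based buffer · Technique – TR-FRET, Eu(K)-anti-GST donor, streptavidin-D2 acceptor, ex 340, em 617/671 nm · Benchmarks – high control biotin, low control 0.6% DMSO · Format – 1536-well plates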
# GASC-1 inh – inhibitors of GASC-1 histone demethylase, primary screen, biochemical, fluorescence, DELFIA europium; Lysine-specific demethylase 4C (Homo sapiens), Q9H3R0; GST-JMJD2C(1-420) H3K9me3 demethylation; inhibition, % at 2.35 µM; actives 0.069% (n = 330,000);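 active = more than half of a compound's replicate wells show inhibition beyond 50%, single wells judged on their own value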;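 also: signal counts dimethyl H3K9 product captured on neutravidin plate; 0% = median of DMSO wells and 100% = 0.3 times that DMSO median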
# ADAM17 inh – ADAM17 inhibitors, primary screen, biochemical, QFRET | Disintegrin and metalloproteinase domain-containing protein 17 (Homo sapiens), P78536 | recombinant ADAM17, EDANS/DABCYL FRET peptide cleavage | inhibition, % at 6.95 µM | actives 0.83% (n = 370,000) | AID 720648, 2013;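 active = inhibition above the mean of compounds lying between control limits plus 3 SD, set per campaign, cut at about 8.5% in these data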;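 also: 0% = DMSO-only wells as the low control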
# Target sequence (P78536 215-824 limits assumed): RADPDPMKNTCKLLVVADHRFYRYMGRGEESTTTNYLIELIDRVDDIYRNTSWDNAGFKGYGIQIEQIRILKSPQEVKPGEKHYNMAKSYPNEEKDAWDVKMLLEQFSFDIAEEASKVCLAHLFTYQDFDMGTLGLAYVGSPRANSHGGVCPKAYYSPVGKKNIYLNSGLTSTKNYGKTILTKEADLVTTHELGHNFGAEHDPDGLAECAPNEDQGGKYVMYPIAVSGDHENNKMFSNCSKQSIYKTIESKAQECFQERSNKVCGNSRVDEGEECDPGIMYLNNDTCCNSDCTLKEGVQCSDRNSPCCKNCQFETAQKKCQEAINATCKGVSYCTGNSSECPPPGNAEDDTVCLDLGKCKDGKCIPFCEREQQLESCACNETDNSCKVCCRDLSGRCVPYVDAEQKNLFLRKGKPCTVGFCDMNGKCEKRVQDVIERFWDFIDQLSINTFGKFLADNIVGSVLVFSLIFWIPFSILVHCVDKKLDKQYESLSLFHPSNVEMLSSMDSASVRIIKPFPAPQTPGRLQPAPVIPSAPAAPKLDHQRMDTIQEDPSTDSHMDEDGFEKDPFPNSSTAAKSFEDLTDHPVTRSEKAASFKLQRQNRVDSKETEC
# ADAM10 inh – human ADAM10 inhibitors, primary screen, biochemical, QFRET, HTS | Disintegrin and metalloproteinase domain-containing protein 10 (Homo sapiens), O14672 | recombinant ADAM10, EDANS/DABCYL FRET peptide cleavage, 3 h | AID 720582, 2013 | actives 0.62% (n = 370,000) | inhibition, % at 7 µM;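 active = inhibition above a per-campaign cutoff equal to the mean of compounds falling between control-based bounds plus 3 SD, cut at about 20% in these data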;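 also: 0% = DMSO wells while the 100% control is not disclosed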
# proKLK7 act – proKLK7 zymogen activators, primary screen, biochemical, fluorescence intensity; activation, % at 7 µM; purified proKLK7, EDANS-DABCYL substrate fluorescence; 100% is mature enzyme control, 0% vehicle; actives 0.9% (n = 370,000);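 active = activation above the mean of all tested compounds plus 3 SD, computed per campaign excluding outliers beyond control limits, cut at about 13% in these data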
# NR2E3 ag confirm – NR2E3 agonists, confirmation, biochemical, TR-FRET; activation (reported as inhibition), % at 3.98 µM; cell-free NR2E3 corepressor release, 5 h; AID 2379, 2010; actives 39% (n = 360); shares compounds with NR2E3 ag-2; in the data active = activation above about 20%
# PPARg-NCOR2 ag – agonists of PPARg-NCOR2 corepressor interaction, counter-screen for NR2E3 agonist project, biochemical, TR-FRET. shares compounds with NR2E3 ag-2. TR-FRET PPARg-NCOR2 coregulator interaction. inhibition, % at 3.98 µM. actives 45% (n = 360). AID 504787, 2011; in the data active = inhibition above about 20%;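 also: 0% = DMSO vehicle and 100% = wells without protein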
# The depositor's hits bear a star; i = inactive; / = no result shown. Hits are enriched below; roughly 2.5% of the tested compounds scored in any of these assays.
SMILES,NR2E3 ag-1,NR2E3 ag-2,GASC-1 inh,ADAM17 inh,ADAM10 inh,proKLK7 act,NR2E3 ag confirm,PPARg-NCOR2 ag
Cn1c(=S)[nH]c2c(c1=O)C(C)(C)Cc1ccccc1-2,14.9,38.8*,-13.2,-2.2,0.0,0.8,41.4*,34.8*
COC(=O)[C@H](CC(C)C)N(CCCc1cn(Cc2ccccc2)nn1)S(=O)(=O)c1ccc(F)cc1Br,/,/,/,7.2,15.9,-0.2,/,/
Cc1cccc(NC(=O)C(C)Sc2ncnc3sccc23)c1 (stereo unspecified),3.3,/,/,3.0,10.0,0.7,/,/
CCOC(=O)/C(C#N)=C1/C=C(C)NC(c2ccccc2O)=N1,20.3,22.9*,5.8,-4.5,-5.7,-0.1,13.0,10.1
CC(NS(=O)(=O)/C=C/c1ccccc1)C(=O)NCCc1ccc(S(N)(=O)=O)cc1 (stereo unspecified),18.8,0.2,-1.6,-5.7,-5.8,0.4,/,/
N#Cc1c(-c2ccco2)nc(SCC(=O)Nc2cccc(Cl)c2)[nH]c1=O,-26.7,25.9*,10.1,-4.1,-4.0,0.5,7.4,22.3*
COc1ccc(NC(=O)Cc2ccccc2)cn1,-5.8,5.7,2.6,0.6,2.3,0.3,/,/
CC(C)NC(=O)N(C)C[C@H]1Oc2ccc(NC(=O)Nc3ccc(C(F)(F)F)cc3)cc2C(=O)N([C@H](C)CO)C[C@@H]1C,-4.5,/,33.9,1.1,-0.6,-0.2,/,/
O=C(CN1C(=O)COc2ccccc21)N(Cc1cccnc1)Cc1ccccc1F,-35.0,30.7*,-11.6,/,/,/,-12.4,-7.8
Cc1nc2ccccc2nc1SCC(=O)N1CCC(C)CC1,15.1,22.2*,0.5,-9.1,-27.1,-0.1,12.9,16.4
CSc1nc(Sc2ccccc2Cl)c2ccccc2n1,-1.9,26.5*,11.7,-4.0,0.3,-0.7,9.8,13.4
O=c1[nH]c(CN2CCN(c3ncccn3)CC2)nc2c(Br)cc(Br)cc12,38.1,26.8*,6.1,-2.4,4.1,-0.2,13.9,24.6*
Cc1sc2nc(SCC(=O)NCc3ccco3)n(Cc3ccccc3)c(=O)c2c1C,-36.2,37.7*,-15.5,-1.0,3.2,-0.1,6.6,8.6
C=CCn1c(NC(=O)c2ccccc2Cl)c(C#N)c2nc3ccccc3nc21,7.2,38.3*,9.2,-71.4,-271.9,10.5,8.4,41.8*
COC(=O)c1cc2n3ccccc3c(C)c(-c3ccccc3)c-2c1C(=O)OC,-12.8,59.4*,24.1,-196.1,i,-52.2,63.5*,62.9*
O=C(N/N=C/c1ccc([N+](=O)[O-])o1)C1CCCC1,-0.7,-0.3,15.2,-2.7,-13.4,0.9,/,/
Cn1c(=O)c2cc(NC(=O)CCc3ccccc3)ccc2n1Cc1cccc(C(F)(F)F)c1,-15.4,/,/,-337.0,i,-8.9,/,/
COC(=O)c1c(NC(=S)Nc2cc(OC)c(Cl)cc2OC)sc2c1CCCCC2,23.2,19.8*,9.0,0.1,8.5,0.1,0.5,0.0
CCN(CC)c1ccc(C(=O)NNC(=O)CCNC(=O)c2ccccc2)cc1,10.5,4.3,-2.2,1.2,-7.9,0.1,/,/
CC(C)CN1CCN(Cc2ccc3ncccc3c2)CC1CCO (stereo unspecified),-9.8,4.7,-4.4,-0.5,-1.6,0.3,/,/
N=C1C(c2ccccc2)=C(O)CN1CCCO,6.6,9.5,-3.0,4.5,-8.7,0.0,/,/
